Here are results for one molecule from ChEMBL document CHEMBL4732112, “Synthesis and in vitro evaluation of novel spiroketopyrazoles as acetyl-CoA carboxylase inhibitors and potential antitumor agents” (Eur J Med Chem, 2021).

The subject of assay [1] is HepG2. As to the kind of experiment: Induction of apoptosis in human HepG2 cells assessed as viable cells at 5 uM measured after 48 hrs by Annexin V-FITC/propidium iodide staining based flow cytometry (reference value: 95.6%). The class given is functional. To be noted: read-out: Activity. A general note: A flow cytometer gives signals particle by particle.
Assay [2] has as its system HepG2. As to the kind of experiment: Induction of apoptosis in human HepG2 cells assessed as chromatin shrinkage at 1 to 10 uM measured after 48 hrs by Hoechst 33258 staining based fluorescence microscopic analysis. To be noted: dose 1-10 µM. The assay is classed as functional, cell-based. A digest of the protocol:
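HepG2 cells exposed to varying concentrations for 48 h in 6-well plates. Stained with Hoechst 33258 in the dark for 20 min, then nuclear morphology inspected by fluorescence microscopy.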

Assay [3] relates to HepG2. As to the kind of experiment: Induction of apoptosis in human HepG2 cells assessed as increase in PARP cleavage at 1 to 10 uM measured after 48 hrs by Western blot analysis. The class given is functional, cell-based. To be noted: dose 1-10 µM. The method in brief:
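Western blots for Bcl-2, Bax, cleaved caspase-3 and cleaved PARP in HepG2 cells after 48 h treatment (1, 5, 10 μM for PARP). Lysates cleared, protein quantified by BCA, run on SDS-PAGE to PVDF, blocked in 5% BSA, primary overnight at 4 °C, DyLight 800 secondary. Infrared scanning and densitometry normalized to β-actin. Mean ± SD, n=3.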
Background: Immunoblotting shows a protein as a band on a membrane.

The test system of the next assay is MDA-MB-231. As to the kind of experiment: Antiproliferative activity against human MDA-MB-231 cells assessed as cell growth inhibition after 72 hrs by MTT assay. The assay is classed as functional, cell-based. To be noted: MDA-MB-231, 72 h. A digest of the protocol: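 HepG2, A549 or MDA-MB-231 cells grown in DMEM with 10% FBS and penicillin/streptomycin at 37 °C, 5% CO2. Seeded at 3×10^3 per well, left 24 h, then exposed to a range of concentrations for 72 h. MTT added for 4 h, formazan dissolved in DMSO, absorbance read at 550 nm. Mean ± SD, n=3.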
In general terms: Formazan colour is commonly taken as a measure of viable cells.

Assay [4] concerns HepG2. As to the kind of experiment: Cell cycle arrest in human HepG2 cells assessed as accumulation at G2/M phase at 10 uM measured after 48 hrs by propidium iodide staining based flow cytometry (reference value: 13.58%). The class given is functional.
The test system of assay [5] is HepG2. As to the kind of experiment: Antiproliferative activity against human HepG2 cells assessed as cell growth inhibition at 10 uM after 72 hrs by MTT assay relative to control. The class given is functional. As to conditions: read-out: GI. The method in brief:
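Cells were DMEM/10% FBS cultures at 37 °C, 5% CO2, seeded at 3×10^3 per well and exposed for 72 h after 24 h attachment. Read-out was MTT with formazan in DMSO and absorbance at 550 nm, expressed as inhibition rate versus control.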

The test system of assay [6] is HepG2. As to the kind of experiment: Antiproliferative activity against human HepG2 cells assessed as combination index at 0.175 uM measured after 72 hrs in presence of 0.35 uM doxorubicin by MTT assay. The class given is functional.
In assay [7] the test system is HepG2. As to the kind of experiment: Induction of apoptosis in human HepG2 cells assessed as necrotic cells at 5 uM measured after 48 hrs by Annexin V-FITC/propidium iodide staining based flow cytometry (reference value: 0.22%). The class given is functional. The method in brief: (§1)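 HepG2 cells incubated with the stated concentrations for 48 h, harvested, and stained with Annexin V-FITC and propidium iodide protected from light. Viable, early apoptotic, late apoptotic and necrotic fractions quantified by flow cytometry. Mean ± SD, n=3.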

The target of another assay is Acetyl-CoA carboxylase 1 (Homo sapiens, UniProt Q13085). Briefly: Inhibition of ACC1 in human HepG2 cells assessed as reduction in intracellular malonyl-CoA level at 10 uM measured after 48 hrs by ELISA relative to control. The assay is classed as cell-based. A digest of the protocol:
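HepG2 cells plated and exposed to the compound at several concentrations for 48 h. Cells washed with PBS, lysed in 1% Triton X-100 and spun 12000 rpm, 4 °C, 15 min. Malonyl-CoA measured by ELISA kit and triglyceride by GPO-POP kit, each normalised to BCA protein. Reported relative to control, mean ± SD, n=3.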

Assay [8] has as its system HepG2. Briefly: Induction of apoptosis in human HepG2 cells assessed as early apoptotic cells at 5 uM measured after 48 hrs by Annexin V-FITC/propidium iodide staining based flow cytometry (reference value: 4.03%). The assay is classed as functional. The method in brief:
as §1

Assay [9] concerns HepG2. Briefly: Cell cycle arrest in human HepG2 cells assessed as accumulation at G2/M phase at 1 uM measured after 48 hrs by propidium iodide staining based flow cytometry (reference value: 13.58%). The assay is classed as functional.

Calls of active or inactive are those of the source. No cut-off for these calls is given here.

Take `CC(C)(C)n1cc2c(n1)C(=O)CC1(CCN(C(=O)c3cc(-c4ccncc4)nc4ccccc34)CC1)O2`: the viability at 5 µM with HepG2 [1] worked out at 44.8%. Moreover, the result in the assay on HepG2 [2] and in the assay on HepG2 [3] was Active. In addition, the IC50 in the assay with MDA-MB-231 was 1.65 µM. The Activity with HepG2 [4] turned out to be 4.9%; with HepG2 [7] it was 3.72%; in the assay with HepG2 [8], 18.9%; in the assay with HepG2 [9] it was 10.86%. Besides, in the assay on HepG2 [5], the inhibition of growth at 10 µM is 80.1%. Moreover, the CI in the assay with HepG2 [6] came to 0.737. In addition, the inhibition at Acetyl-CoA carboxylase 1 amounted to 31.4%.

A word on the IC50: it is the concentration that gives 50% inhibition. By inhibition is commonly meant how much of the control response was suppressed.
